Results on one molecule are retold here after ChEMBL document CHEMBL3804789, “5-Ene-4-thiazolidinones induce apoptosis in mammalian leukemia cells” (Eur J Med Chem, 2016).

pIC50: −log10 of the molar value. Calls of active or inactive are those of the source. The calls are words filed in the database; no cut-off is given here.

In assay [1] the test system is HL-60. Briefly: Cytotoxicity against human HL60 cells assessed as reduction in cell survival up to 1 uM treated for 30 mins with ROS scavenger N-acetylcysteine measured after 72 hrs by MTT assay. It is filed as functional, cell-based.
Assay [2] can be described thus: (§1) Antiproliferative activity against human HL60 cells after 72 hrs by MTT assay. It is filed as functional, cell-based. To be noted: HL-60, 72 h. Put shortly: (§2)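 MTT viability after 72 h continuous exposure. Cells seeded 24 h beforehand at 2,000/well (adherent) or 10,000/well (suspension), then given 0, 0.01, 0.1, 0.5, 1.0 or 10.0 μM compound diluted from 10 mM DMSO stock into RPMI or DMEM with 10% FBS, 37°C, 5% CO2. IC50 taken as concentration killing 50% of cells versus untreated culture.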

For assay [3], the system named is HL-60. Described as §1. It is filed as functional, cell-based. Put shortly: as §2
A short description of assay [4]: Antiproliferative activity against human SKOV3 cells after 72 hrs by MTT assay. To be noted: SK-OV-3, 72 h. It is filed as functional, cell-based. In a few lines:
as §2

Assay [5] in a line: (§3) Antiproliferative activity against human HL60/ADR cells after 72 hrs by MTT assay. It is filed as functional, cell-based. In a few lines: as §2
Assay [6] relates to HL60/ADR. The assay is described as §3. It is filed as functional, cell-based. Put shortly: as §2
Another assay has as its system Jurkat. Briefly: Antiproliferative activity against human Jurkat cells after 72 hrs by MTT assay. In kind it is functional, cell-based. In a few lines: as §2
A further assay concerns L929. Briefly: Antiproliferative activity against mouse L929 cells after 72 hrs by MTT assay. In kind it is functional, cell-based. To be noted: L929, 72 h. Put shortly:
as §2

The nature of assay [7]: Antiproliferative activity against mouse KS483 cells after 72 hrs by MTT assay. In kind it is cell-based. The settings on record: KS483, 72 h. In a few lines:
as §2

In assay [8] the test system is HL-60. Briefly: Antiproliferative activity against human HL60 cells at 0.01 to 10 uM by MTT assay. It is filed as functional, cell-based. To be noted: TDE = time-dependent effect. Put shortly:
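MTT viability: cells seeded 24 h at 2,000 (adherent) or 10,000 (suspension) per well, then exposed 72 h to 0.01-10.0 μM (0, 0.01, 0.1, 0.5, 1.0, 10.0 μM), diluted from 10 mM DMSO stock into medium with 10% FBS. IC50 is concentration killing 50% of cells relative to untreated control.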

A short description of assay [9]: Antiproliferative activity against human HL60 cells measured at 6 hrs by MTT assay. The settings on record: HL-60, 6 h. In kind it is functional, cell-based. In a few lines: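 Exposure-time series in HL-60 cells: compound present for 3, 6, 24, 48 or 72 h, viability then read by MTT. IC50 is concentration killing 50% of cells relative to untreated culture.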

Assay [10] has as its system HL-60. Briefly: Cytotoxicity against human HL60 cells assessed as reduction in cell survival up to 1 uM treated for 30 mins with ROS scavenger ascorbic acid measured after 72 hrs by MTT assay. In kind it is functional, cell-based.
Assay [11] relates to HL60/ADR. Briefly: Cytotoxicity against human HL60/ADR cells assessed as reduction in cell survival up to 1 uM treated for 30 mins with ROS scavenger ascorbic acid measured after 72 hrs by MTT assay. In kind it is functional, cell-based.
Assay [12] has as its system HL-60. Briefly: Induction of apoptosis in human HL60 cells assessed as apoptotic cells at 0.1 to 1 uM after 48 hrs by Annexin V-FITC/propidium iodide staining based fluorescence microscopic analysis. In kind it is functional, cell-based. In a few lines: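 HL-60 cells treated 48 h, pelleted at 2,000 rpm, washed twice in PBS and incubated 15 min in Annexin V binding buffer with 1/20 volume FITC-Annexin V and PI (20.0 μg/mL). Cells examined by fluorescence microscopy on duplicate slides, >500 cells counted per sample.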

Assay [13] concerns HL-60. Briefly: Induction of apoptosis in human HL60 cells assessed as decrease in Bcl-XL expression at 0.1 to 1 uM after 48 hrs by Western blot analysis. In kind it is functional, cell-based. In a few lines:
(§4)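 HL-60 cells exposed 48 h; proteins isolated, resolved by SDS/PAGE, transferred to PVDF and immunoblotted. Equal loading checked by re-probing the same membrane for beta-actin. Peroxidase-labelled secondary antibodies at 1:5,000.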

Assay [14] deals with MAP kinase p38 (Homo sapiens) (UniProt O15264+Q15759+Q16539+P53778). Briefly: Induction of MAPK p38 phosphorylation in human HL60 cells at 0.1 to 1 uM after 48 hrs by Western blot analysis. In kind it is cell-based. To be noted: HL-60. Put shortly:
as §4

The target of assay [15] is T1, c-Jun N-terminal kinase, JNK (Homo sapiens) (UniProt P45983+P53779+P45984). Briefly: Inhibition of JNK phosphorylation in human HL60 cells at 0.1 to 1 uM after 48 hrs by Western blot analysis. To be noted: HL-60. It is filed as cell-based. In a few lines:
as §4

For assay [16], the target named is T1, c-Jun N-terminal kinase, JNK (Homo sapiens). Briefly: Inhibition of JNK in human HL60 cells assessed as increase in phosphorylated STAT3 expression at 0.1 to 1 uM after 48 hrs by Western blot analysis. It is filed as cell-based. To be noted: HL-60. Put shortly:
as §4

Assay [17] concerns the target T2, Endonuclease G, mitochondrial (Homo sapiens) (UniProt Q14249).
T2 sequence (whole entry): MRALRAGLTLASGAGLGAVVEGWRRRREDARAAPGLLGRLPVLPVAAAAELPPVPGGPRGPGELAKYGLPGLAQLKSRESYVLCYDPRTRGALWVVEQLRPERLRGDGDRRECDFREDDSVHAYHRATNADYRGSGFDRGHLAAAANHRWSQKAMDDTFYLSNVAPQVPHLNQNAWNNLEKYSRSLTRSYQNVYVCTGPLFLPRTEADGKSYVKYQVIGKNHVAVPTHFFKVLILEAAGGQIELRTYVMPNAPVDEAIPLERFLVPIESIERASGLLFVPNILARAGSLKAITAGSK
Briefly: Activation of endonuclease G in human HL60 cells at 0.1 to 1 uM after 48 hrs by Western blot analysis. It is filed as cell-based. To be noted: HL-60. In a few lines:
as §4

Assay [18] concerns HL-60. Briefly: Induction of apoptosis in human HL60 cells assessed as increase in p21 expression at 0.1 to 1 uM after 48 hrs by Western blot analysis. It is filed as functional, cell-based. In a few lines:
as §4

Assay [19] has as its system HL-60. Briefly: Induction of apoptosis in human HL60 cells assessed as decrease in cyclinD3 expression at 0.1 to 1 uM after 48 hrs by Western blot analysis. It is filed as functional, cell-based. In a few lines:
as §4

With `CC(=O)Oc1cccc(N2C(=O)/C(=C/N3N=C(c4ccccc4)CC3c3ccccc3O)SC2=S)c1` (stereo unspecified), the outcome in the assay on HL-60 [1], in the assay with HL-60 [10] and in the assay with HL60/ADR [11] was inactive. The pIC50 in assay [2] was 6.93; in assay [4], less than 5.00; in [5], 6.00; in the assay on Jurkat it was 5.96; in the assay with L929 it was less than 5.00; in assay [7], less than 5.00. The negative logarithm of the IC50 (pIC50) in [9] was 6.30. For the same molecule, the figures for the Activity result with HL-60 [3], in the assay on HL60/ADR [6] and in the assay with HL-60 [8] were “Dose-dependent effect”, “Dose-dependent effect” and “tde”, respectively. In addition, the outcome (with HL-60 [12]; with HL-60 [13]; in assay [14]; in assay [17]; in the assay with HL-60 [18]; with HL-60 [19]) was Active. Besides, the inhibition entry in assay [15] and in assay [16] was “Active” in each case.
